Measurements: ChEMBL document CHEMBL2396639, “Peptidomimetic modification improves cell permeation of bivalent farnesyltransferase inhibitors” (Bioorg Med Chem, 2013)
Each block holds one compound with its values, some of them ahead of it. The source made the active and inactive calls. No cut-off for these calls is given here. Residues, ends and D or L forms follow the SMILES beside them. *: point of attachment. X1 = NCC(CN)CCOc1cc(C(=O)*)cc(OCCC(CN)CN)c1OCCC(CN)CN; Ahx = NCCCCCC(=O)O

Tests used:
A549 [1] = assay: Cellular uptake in human A549 cells at 25 uM after 3 hrs by confocal microscopy; format: ADME, cell-based; conditions: a549, 3 h
How it was run: (§1)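 A549 cells grown in RPMI 1640 with 10% heat-inactivated FBS at 37 °C, 5% CO2. Seeded on glass dish at 1×10^5 cells/mL, adhered overnight. Fluorescent BODIPY-labelled compound added from DMSO stock at 25 μM (0.1% DMSO final), 3 h at 37 °C. Cells washed four times with PBS, covered with Opti-MEM, imaged by laser scanning confocal microscopy.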

[2] = biological target: T1, Protein farnesyltransferase (Homo sapiens, UniProt P49354+P49356); assay: Inhibition of FTase (unknown origin)-mediated K-Ras4B model peptide KKKKKKSK(Dans)TKCVIM farnesylation by microplate reader analysis; format: protein-complex assay
How it was run: (§2)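 Recombinant mammalian FTase (50 nM) with dansylated K-Ras4B peptide (1 μM) and FPP (5 μM). Compound tested at 0–500 μM in 50 mM Tris HCl pH 7.5 at 30 °C. Reagents spotted separately, and buffer addition starts the reaction. Fluorescence (ex 340/em 520 nm) followed for 5 min on a plate reader, n = 3. IC50 converted to Ki by Cheng-Prusoff with peptide Km 0.033 μM.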

[3] = biological target: T1, Protein farnesyltransferase; assay: Inhibition of FTase-mediated prenylation in human A549 cells assessed as inhibition of HDJ-2 processing at 10 to 100 uM treated twice on day 1 and day 3 followed by incubation for 4 days by Western blot analysis; format: cell-based
How it was run: (§3)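 T24 cells (MEM) or A549 cells (RPMI 1640), each with 10% bovine serum. Cells treated twice with compound at 10, 30 and 100 μM, or DMSO control, then harvested on day 4 and lysed in Tris pH 7.6/Triton X-100 buffer. Lysate (5 µg) run on 7.5% SDS-PAGE, transferred to PVDF, probed with anti-HDJ-2. Read as band shift from processed to unprocessed HDJ-2, detected by HRP anti-rabbit IgG with ECL.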

[4] = biological target: T1, Protein farnesyltransferase; assay: Inhibition of recombinant FTase (unknown origin)-mediated K-Ras4B model peptide KKKKKKSK(Dans)TKCVIM farnesylation by fluorescence plate reader analysis in presence of FPP; format: protein-complex assay; how it was run: as §2
A549 [5] = assay: Drug uptake in human A549 cells assessed as accumulation on plasma membrane at 25 uM after 3 hrs by confocal microscopy; format: ADME, cell-based; conditions: a549, 3 h; how it was run: as §1
[6] = biological target: T1, Protein farnesyltransferase; assay: Inhibition of FTase-mediated prenylation in human T24 cells assessed as inhibition of HDJ-2 processing at 10 to 100 uM treated twice on day 1 and day 3 followed by incubation for 4 days by Western blot analysis; format: cell-based; conditions: T-24; how it was run: as §3
T-24 = assay: Inhibition of GGTase1-mediated prenylation in human T24 cells assessed as inhibition of Rap1A processing at 10 to 100 uM treated twice on day 1 and day 3 followed by incubation for 4 days by Western blot analysis; format: cell-based
How it was run: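 T24 cells grown in MEM with 10% bovine serum. Treated twice with compound at 10, 30 and 100 μM, or DMSO control, then harvested on day 4 and lysed. Lysate (5 µg) run on 12.5% SDS-PAGE, transferred to PVDF, probed with anti-Rap1A. Geranylgeranylation read as shift from processed to unprocessed Rap1A band, detected by HRP anti-rabbit IgG with ECL.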

[7] = Drug uptake in human A549 cell cytosol at 25 uM after 3 hrs by confocal microscopy; format: ADME, cell-based; how it was run: as §1
[8] = Drug uptake in human A549 cell nucleus at 25 uM after 3 hrs by confocal microscopy; format: ADME, cell-based; conditions: a549, 3 h; how it was run: as §1

Drug uptake (A549 [1]): Active
SMILES: CC1=CC(C)=[N+]2C1=C(CCC(=O)NCCCC[C@H](NC(=O)c1cc(OCCC(CN)CN)c(OCCC(CN)CN)c(OCCC(CN)CN)c1)C(=O)O)c1c(C)cc(C)n1[B-]2(F)F

Ki [2]: 5 nM
inhibition [3]: inactive
Ki [4]: 15 nM
SMILES: CC[C@H](C)[C@H](NC(=O)[C@@H](NC(=O)[C@H](CS)NC(=O)CCCCCNC(=O)c1cc(OCCC(CN)CN)c(OCCC(CN)CN)c(OCCC(CN)CN)c1)C(C)C)C(=O)N[C@@H](CCSC)C(=O)O ({X1-Ahx}-CVIM-OH)

Drug uptake (A549 [5]): Not Active
SMILES: CC[C@H](C)[C@H](NC(=O)[C@@H](NC(=O)[C@H](CS)NC(=O)CCNC(=O)[C@H](CCCCNC(=O)CCC1=C2C(C)=CC(C)=[N+]2[B-](F)(F)n2c(C)cc(C)c21)NC(=O)c1cc(OCCC(CN)CN)c(OCCC(CN)CN)c(OCCC(CN)CN)c1)C(C)C)C(=O)N[C@@H](CCSC)C(=O)O

Ki [4]: 785 nM
SMILES: CSCC[C@H](NC(=O)c1ccc(NC[C@@H](N)CS)cc1)C(=O)O

Ki [4]: 837 nM
SMILES: CSCC[C@H](NC(=O)c1ccc(NC[C@H](CS)NC(=O)CCCCCNC(=O)c2cc(OCCC(CN)CN)c(OCCC(CN)CN)c(OCCC(CN)CN)c2)cc1)C(=O)O

inhibition [6]: Active
inhibition [3]: Active
SMILES: COC(=O)[C@H](CCSC)NC(=O)c1ccc(NC[C@H](CS)NC(=O)CCCCCNC(=O)c2cc(OCCC(CN)CN)c(OCCC(CN)CN)c(OCCC(CN)CN)c2)cc1
inhibition (T-24): inactive

Drug uptake [7]: Active
Drug uptake [8]: Not Active
SMILES: COC(=O)[C@H](CCSC)NC(=O)c1ccc(NC[C@H](CS)NC(=O)CCNC(=O)[C@H](CCCCNC(=O)CCC2=C3C(C)=CC(C)=[N+]3[B-](F)(F)n3c(C)cc(C)c32)NC(=O)c2cc(OCCC(CN)CN)c(OCCC(CN)CN)c(OCCC(CN)CN)c2)cc1

Ki [2]: 1100 nM
SMILES: CC[C@H](C)[C@H](NC(=O)[C@@H](NC(=O)[C@@H](N)CS)C(C)C)C(=O)N[C@@H](CCSC)C(=O)O
